# Reference: ChEMBL document CHEMBL4190389, “Synthesis and activity of di- or trisubstituted N-(phenoxyalkyl)- or N-{2-[2-(phenoxy)ethoxy]ethyl}piperazine derivatives on the central nervous system” (Bioorg Med Chem Lett, 2018)
# The source made the active and inactive calls. The rule behind the calls is not given here.
# What was measured:
# [1] = target: T1, 5-hydroxytryptamine receptor 1A (Homo sapiens) (UniProt P08908); experiment: (§1) Antagonist activity at human 5-HT1A receptor expressed in CHO-K1 cells co-expressing Galpha16 assessed as decrease in serotonin calcium mobilization preincubated for 25 mins followed by serotonin challenge measured for 30 secs by aequorin-derived luminescence assay; assay type: functional, cell-based
# T1 sequence (whole entry): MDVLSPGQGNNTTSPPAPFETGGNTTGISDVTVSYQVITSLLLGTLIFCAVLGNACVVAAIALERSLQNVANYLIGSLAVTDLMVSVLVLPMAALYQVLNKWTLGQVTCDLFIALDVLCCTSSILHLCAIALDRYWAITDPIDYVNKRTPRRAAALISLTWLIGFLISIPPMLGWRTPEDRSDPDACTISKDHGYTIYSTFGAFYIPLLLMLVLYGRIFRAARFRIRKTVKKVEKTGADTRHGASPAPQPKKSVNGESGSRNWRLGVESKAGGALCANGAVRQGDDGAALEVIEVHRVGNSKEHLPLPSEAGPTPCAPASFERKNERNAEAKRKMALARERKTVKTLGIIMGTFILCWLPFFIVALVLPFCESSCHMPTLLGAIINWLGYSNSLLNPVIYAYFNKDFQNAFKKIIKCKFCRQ
# [2] = target: T2, 5-hydroxytryptamine receptor 1A (Homo sapiens, UniProt P08908); experiment: as §1; assay type: functional, cell-based
# T2 sequence (P08908 whole entry): T1 sequence (whole entry)
# D(2) dopamine receptor [3] = target: T3, D(2) dopamine receptor (Homo sapiens, UniProt P14416); experiment: Displacement of [3H]methylspiperonee from recombinant human D2 receptor expressed in HEK293 cells cell membranes after 60 mins by liquid scintillation counting method
# [4] = target: T4, 5-hydroxytryptamine receptor 2A (Homo sapiens, UniProt P28223); experiment: biochemical; assay type: cell-based, HEK293
# [5] = target: T5, 5-hydroxytryptamine receptor 7 (Homo sapiens, UniProt P34969); experiment: Antagonist activity at human 5-HT7 receptor expressed in CHO-K1 cells assessed as decrease in serotonin-induced cAMP level after 1 hr by TR-FRET assay relative to control; assay type: functional, cell-based
# D(2) dopamine receptor [6] = target: T3, D(2) dopamine receptor; experiment: Antagonist activity at human D2 receptor expressed in CHO-K1 cells co-expressing Galphaqi5 assessed as decrease in apomorphine-induced calcium mobilization preincubated for 30 mins followed by apomorphine challenge measured for 30 secs by aequorin-derived luminescence assay; assay type: functional, cell-based
# Mus musculus [7] = experiment: Toxicity in Albino Swiss CD-1 mouse assessed as effect on locomotory activity at 1.25 to 5 mg/kg, ip administered for 30 mins prior to test measured for 1 min; assay type: organism-based; details: in vivo
# [8] = target: 5-hydroxytryptamine receptor 6 (Homo sapiens, UniProt P50406); experiment: Displacement of [3H]LSD from recombinant human 5-HT6 receptor expressed in CHO cells cell membranes after 60 mins by liquid scintillation counting method
# D(2) dopamine receptor [9] = target: T3, D(2) dopamine receptor; experiment: Agonist activity at human D2 receptor expressed in CHO-K1 cells co-expressing Galphaqi5 assessed as increase apomorphine-induced calcium mobilization measured for 30 secs by aequorin-derived luminescence assay relative to apomorphine; assay type: functional, cell-based
# Mus musculus [10] = experiment: Antidepressant-like activity in Albino Swiss CD-1 mouse assessed as immobility time at 10 mg/kg, ip administered 30 mins prior to test measured for last 4 mins of 6 mins observation by forced swim test (reference value: 153.9 to 201.9 secs); assay type: functional
# [11] = target: T1, 5-hydroxytryptamine receptor 1A (Homo sapiens); experiment: Antagonist activity at human 5-HT1A receptor expressed in CHO-K1 cells co-expressing Galpha16 assessed as decrease in serotonin-induced calcium mobilization preincubated for 25 mins followed by serotonin challenge measured for 30 secs by aequorin-derived luminescence assay relative to control; assay type: functional, cell-based
# Mus musculus [12] = experiment: Anxiolytic-like activity in Albino Swiss CD-1 mouse assessed as increase in number of punished crossings at 2.5 to 5 mg/kg, ip administered for 30 mins prior to test measured for 1 min by four-plate test; assay type: functional, organism-based
# How it was run: (§2)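 Four-plate test in mice, i.p., 30 min before test; vehicle 0.9% NaCl; doses 1.25–10 mg/kg; number of punished crossings counted; mean ± SEM, n = 8–10 mice per group; ANOVA F statistics.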
# [13] = target: T5, 5-hydroxytryptamine receptor 7; experiment: biochemical; assay type: cell-based, CHO
# [14] = target: T2, 5-hydroxytryptamine receptor 1A; experiment: Displacement of [3H]8-OH-DPAT from recombinant human 5-HT1A receptor expressed in HEK293 cell membranes after 60 mins by liquid scintillation counting method
# [15] = target: T5, 5-hydroxytryptamine receptor 7; experiment: Agonist activity at human 5-HT7 receptor expressed in CHO-K1 cells assessed as increase in serotonin-induced cAMP level after 1 hr by TR-FRET assay relative to serotonin; assay type: functional, cell-based
# Mus musculus [16] = experiment: Antidepressant-like activity in Albino Swiss CD-1 mouse assessed as immobility time at 20 mg/kg, ip administered 30 mins prior to test measured for last 4 mins of 6 mins observation by forced swim test (reference value: 153.9 to 201.9 secs); assay type: functional
# Mus musculus [17] = experiment: Toxicity in Albino Swiss CD-1 mouse assessed as death at 30 mg/kg, ip; assay type: organism-based; details: in vivo
# How it was run: (§3)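 Deaths counted in mice during maximal electroshock (MES) seizure testing after i.p. dosing, 6 mice per dose (3 or 1 at some top doses); recorded as number dead/number tested alongside protection and rotarod motor impairment (10 rpm); untreated control group included.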
# [18] = target: T5, 5-hydroxytryptamine receptor 7; experiment: Antagonist activity at human 5-HT7 receptor expressed in CHO-K1 cells assessed as decrease in serotonin-induced cAMP level after 1 hr by TR-FRET assay; assay type: functional, cell-based
# [19] = target: T1, 5-hydroxytryptamine receptor 1A (Homo sapiens); experiment: Agonist activity at human 5-HT1A receptor expressed in CHO-K1 cells co-expressing Galpha16 assessed as increase in calcium mobilization measured for 30 secs by aequorin-derived luminescence assay relative to serotonin; assay type: functional, cell-based
# [20] = target: T6, Alpha-1A adrenergic receptor (Homo sapiens, UniProt P35348); experiment: Displacement of [3H]prazosin from recombinant human alpha1 adrenoceptor expressed in CHO cell membranes after 30 mins by liquid scintillation counting method
# T6 sequence (P35348 whole entry): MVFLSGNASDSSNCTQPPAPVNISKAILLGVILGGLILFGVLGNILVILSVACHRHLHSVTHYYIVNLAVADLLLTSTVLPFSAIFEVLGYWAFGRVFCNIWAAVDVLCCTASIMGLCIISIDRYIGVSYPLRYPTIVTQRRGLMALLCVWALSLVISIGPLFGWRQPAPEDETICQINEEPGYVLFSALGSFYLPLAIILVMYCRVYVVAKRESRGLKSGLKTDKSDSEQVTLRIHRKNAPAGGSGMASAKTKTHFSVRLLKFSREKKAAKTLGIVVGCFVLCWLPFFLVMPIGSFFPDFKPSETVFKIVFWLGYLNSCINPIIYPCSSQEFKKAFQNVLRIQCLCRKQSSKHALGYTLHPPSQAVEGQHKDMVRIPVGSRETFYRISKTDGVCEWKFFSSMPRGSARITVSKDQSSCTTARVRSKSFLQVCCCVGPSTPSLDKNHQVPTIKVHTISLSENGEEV
# Mus musculus [21] = experiment: Antidepressant-like activity in Albino Swiss CD-1 mouse assessed as immobility time at 5 mg/kg, ip administered 30 mins prior to test measured for last 4 mins of 6 mins observation by forced swim test (reference value: 153.9 to 201.9 secs); assay type: functional
# [22] = target: T4, 5-hydroxytryptamine receptor 2A; experiment: Antagonist activity at human 5-HT2A receptor expressed in CHO-K1 cells co-expressing Galpha16 assessed as decrease in serotonin calcium mobilization preincubated for 30 mins followed by serotonin challenge measured for 30 secs by aequorin-derived luminescence assay; assay type: functional, cell-based
# [23] = target: T1, 5-hydroxytryptamine receptor 1A (Homo sapiens); experiment: Displacement of [3H]8-OH-DPAT from recombinant human 5-HT1A receptor expressed in HEK293 cell membranes at 10^-5 M after 60 mins by liquid scintillation counting method
# Mus musculus [24] = experiment: Antiallodynic activity in oxaliplatin-induced Albino Swiss CD-1 mouse allodynia model assessed as effect on jumping at 30 mg/kg, ip measured after 60 mins by cold plate test; assay type: functional, organism-based
# Mus musculus [25] = experiment: Antiallodynic activity in STZ-induced Albino Swiss CD-1 mouse allodynia model assessed as increase in paw withdrawal latency time at 30 mg/kg, ip measured after 60 mins by Von Frey test; assay type: functional, organism-based
# [26] = Neurotoxicity in ip dosed Albino Swiss CD-1 mouse assessed as minimum dose required to induce motor impairment treated 30 mins prior to test by rotarod test; assay type: toxicity, organism-based; details: in vivo
# D(2) dopamine receptor [27] = target: T3, D(2) dopamine receptor; experiment: Displacement of [3H]methylspiperonee from recombinant human D2 receptor expressed in HEK293 cell membranes at 10^-5 M after 60 mins by liquid scintillation counting method
# Mus musculus [28] = experiment: Antiallodynic activity in oxaliplatin-induced Albino Swiss CD-1 mouse allodynia model assessed as effect on hind paw licking at 30 mg/kg, ip measured after 60 mins by cold plate test; assay type: functional, organism-based
# [29] = Protection index, ratio of TD50 for motor impairment in ip dosed Swiss albino CD-1 mouse to ED50 for protection against 50 Hz current-induced seizures in ip dosed Swiss albino CD-1 mouse; assay type: toxicity, organism-based, Swiss CD-1; details: in vivo, read-out: Ratio TD50/ED50
# Mus musculus [30] = experiment: Antinociceptive activity in STZ-induced Albino Swiss CD-1 mouse model of thermal-induced nociception assessed as increase in latency to respond with hind paw lick or jumping at 30 mg/kg, ip measured after 60 mins by hot plate test; assay type: functional, organism-based
# Mus musculus [31] = experiment: Anticonvulsant activity in Albino Swiss CD-1 mouse assessed as protection against 50 Hz current-induced seizure at 100 mg/kg, ip; assay type: functional, organism-based
# Mus musculus [32] = experiment: Anxiolytic-like activity in Albino Swiss CD-1 mouse assessed as increase in number of punished crossings at 5 to 10 mg/kg, ip administered for 30 mins prior to test measured for 1 min by four-plate test; assay type: functional, organism-based; how it was run: as §2
# Mus musculus [33] = experiment: Antiallodynic activity in oxaliplatin-induced Albino Swiss CD-1 mouse allodynia model assessed as effect on shaking at 30 mg/kg, ip measured after 60 mins by cold plate test; assay type: functional, organism-based
# Mus musculus [34] = experiment: Toxicity in Albino Swiss CD-1 mouse assessed as death at 30 to 100 mg/kg, ip; assay type: organism-based; details: in vivo; how it was run: as §3
# Mus musculus [35] = experiment: Anticonvulsant activity in ip dosed Albino Swiss CD-1 mouse assessed as dose required to protect against 50 Hz current-induced seizure; assay type: functional; details: Swiss CD-1, ip
# Mus musculus [36] = experiment: Antiallodynic activity in oxaliplatin-induced Albino Swiss CD-1 mouse allodynia model assessed as effect on decrease in abnormal movement at 30 mg/kg, ip measured after 60 mins by cold plate test; assay type: functional, organism-based
# [37] = target: T7, Alpha-1A adrenergic receptor (Homo sapiens) (UniProt P35348); experiment: Displacement of [3H]prazosin from recombinant human alpha1 adrenoceptor expressed in CHO cell membranes at 10^-5 M after 30 mins by liquid scintillation counting method
# T7 sequence (whole entry): T6 sequence (P35348 whole entry)
# Mus musculus [38] = experiment: Toxicity in Albino Swiss CD-1 mouse assessed as effect on locomotory activity at 5 to 10 mg/kg, ip administered for 30 mins prior to test measured for 1 min; assay type: organism-based; details: in vivo
# How it was run: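 Mice dosed i.p. 30 min before test; vehicle groups received 0.9% NaCl. Spontaneous locomotion scored as number of crossings during a 1-min session. Each dose compared with its own vehicle group by Student t-test; mean ± SEM, n = 8–10 mice per group.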
# T5 sequence (P34969 whole entry): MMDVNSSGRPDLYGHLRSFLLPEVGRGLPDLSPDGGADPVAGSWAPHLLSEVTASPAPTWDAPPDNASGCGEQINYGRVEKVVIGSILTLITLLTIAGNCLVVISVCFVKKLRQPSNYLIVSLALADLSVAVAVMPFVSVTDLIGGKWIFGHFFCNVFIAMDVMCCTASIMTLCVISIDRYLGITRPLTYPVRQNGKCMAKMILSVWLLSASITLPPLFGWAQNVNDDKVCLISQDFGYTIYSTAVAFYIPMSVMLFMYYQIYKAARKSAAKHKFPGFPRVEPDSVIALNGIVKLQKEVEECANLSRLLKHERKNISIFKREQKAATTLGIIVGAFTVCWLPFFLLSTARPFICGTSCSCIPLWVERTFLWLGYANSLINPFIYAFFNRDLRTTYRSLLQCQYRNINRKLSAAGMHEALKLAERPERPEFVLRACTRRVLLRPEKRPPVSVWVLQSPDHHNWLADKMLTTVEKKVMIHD
# T3 sequence (P14416 whole entry): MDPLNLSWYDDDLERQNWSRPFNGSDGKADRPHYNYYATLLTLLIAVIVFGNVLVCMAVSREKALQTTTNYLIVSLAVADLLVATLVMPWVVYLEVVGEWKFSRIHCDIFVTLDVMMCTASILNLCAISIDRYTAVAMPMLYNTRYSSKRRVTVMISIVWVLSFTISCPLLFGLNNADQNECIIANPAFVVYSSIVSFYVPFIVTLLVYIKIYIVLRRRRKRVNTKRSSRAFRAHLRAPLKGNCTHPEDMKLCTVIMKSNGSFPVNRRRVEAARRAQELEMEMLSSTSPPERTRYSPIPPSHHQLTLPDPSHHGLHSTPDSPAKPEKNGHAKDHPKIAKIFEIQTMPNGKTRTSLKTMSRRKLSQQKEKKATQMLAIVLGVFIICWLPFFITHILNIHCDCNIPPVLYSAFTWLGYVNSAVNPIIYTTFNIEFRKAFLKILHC
# T4 sequence (P28223 whole entry): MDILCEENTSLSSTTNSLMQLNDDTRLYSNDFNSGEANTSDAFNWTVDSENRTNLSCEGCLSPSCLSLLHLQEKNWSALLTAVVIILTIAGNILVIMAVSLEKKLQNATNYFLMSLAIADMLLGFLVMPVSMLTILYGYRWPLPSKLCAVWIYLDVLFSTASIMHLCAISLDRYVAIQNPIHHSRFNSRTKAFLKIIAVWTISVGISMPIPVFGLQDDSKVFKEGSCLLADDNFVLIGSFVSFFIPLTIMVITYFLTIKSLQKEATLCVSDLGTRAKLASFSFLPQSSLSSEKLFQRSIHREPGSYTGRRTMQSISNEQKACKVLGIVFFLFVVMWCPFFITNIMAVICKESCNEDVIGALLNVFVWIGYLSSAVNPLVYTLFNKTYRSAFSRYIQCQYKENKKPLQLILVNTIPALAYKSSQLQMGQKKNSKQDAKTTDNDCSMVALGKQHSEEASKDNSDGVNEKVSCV
# Chain of 5-hydroxytryptamine receptor 6 (P50406 whole entry): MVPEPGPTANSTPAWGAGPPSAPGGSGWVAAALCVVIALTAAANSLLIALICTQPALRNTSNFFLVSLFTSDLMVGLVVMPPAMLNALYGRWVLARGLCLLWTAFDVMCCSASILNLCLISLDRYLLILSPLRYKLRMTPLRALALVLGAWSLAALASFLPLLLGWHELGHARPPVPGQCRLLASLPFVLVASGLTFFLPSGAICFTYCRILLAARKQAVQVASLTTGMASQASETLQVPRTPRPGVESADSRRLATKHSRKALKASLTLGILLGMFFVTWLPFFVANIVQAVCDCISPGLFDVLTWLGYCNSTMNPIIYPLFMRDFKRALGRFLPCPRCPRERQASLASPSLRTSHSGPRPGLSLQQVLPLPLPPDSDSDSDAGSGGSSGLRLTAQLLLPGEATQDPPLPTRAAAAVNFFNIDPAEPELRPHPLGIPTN
smiles,measurement,setting,value
COc1ccccc1N1CCN(CCOCCOc2cc(C)cc(C)c2C)CC1.Cl.Cl,Kb,[1],92.3 nM
same,IC50,[2],376 nM
same,Ki,D(2) dopamine receptor [3],162 nM
same,Ki,[4],159 nM
same,Emax,[5],11%
same,IC50,D(2) dopamine receptor [6],78.5 nM
same,Kb,D(2) dopamine receptor [6],23.4 nM
same,Activity,Mus musculus [7],Non-Toxic
same,Ki,[8],1540 nM
same,Emax,D(2) dopamine receptor [9],1%
same,Time,Mus musculus [10],141.9 s
same,Emax,[11],4%
same,Activity,Mus musculus [12],Active
same,Ki,[13],89 nM
same,Ki,[14],32 nM
same,Emax,[15],9%
same,Time,Mus musculus [16],156.1 s
same,Activity,Mus musculus [17],Non-Toxic
same,IC50,[18],2340 nM
same,Kb,[18],995 nM
same,Emax,[19],5%
same,Ki,[20],14 nM
same,Time,Mus musculus [21],165.6 s
same,IC50,[22],4010 nM
Cc1cc(C)c(C)c(OCCOCCN2CCN(CCO)CC2)c1.Cl.Cl,inhibition,[23],inactive
same,Ki,[4],> 5000 nM
same,Activity,Mus musculus [24],inactive
same,Activity,Mus musculus [25],Active
same,TD50 at 0.5 h,[26],74.9 mg/kg
same,Ki,[8],> 5000 nM
same,Time,Mus musculus [10],184.9 s
same,inhibition,D(2) dopamine receptor [27],inactive
same,Activity,Mus musculus [28],inactive
same,selectivity ratio,[29],3.07
same,Activity,Mus musculus [30],inactive
same,Ki,[13],3140 nM
same,Activity,Mus musculus [31],Active
same,Activity,Mus musculus [32],inactive
same,Activity,Mus musculus [33],inactive
same,Time,Mus musculus [16],176.4 s
same,Activity,Mus musculus [34],Non-Toxic
same,ED50,Mus musculus [35],24.4 mg/kg
same,Activity,Mus musculus [36],inactive
same,inhibition,[37],inactive
same,Time,Mus musculus [21],171.8 s
same,Activity,Mus musculus [38],Non-Toxic
